Reference: the RNAGym collection of RNA variant scans (doi:10.1126/science.aae0568)
This sample holds only a part of the variants without activity.

B1: tRNA (parent)
chain: GUUCCGUUGGCGUAAUGGUAACGCGUCUCCCUCCUAAGGAGAAGACUGCGGGUUCGAGUCCCGUACGGAACG

Variants of: B1
Assay: yeast fitness relative to wild type (ratio to wild type); higher = fitter; tRNA-Arg(CCU), competitive growth, 37 C, YPD
Outline: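 The tRNA-Arg(CCU) gene variants were made by chemical synthesis with a 3% per-site mutation rate at 69 sites and inserted at the native genomic locus of Saccharomyces cerevisiae. After pooling, the strains were competed in YPD at 37°C for 24 hours in six parallel replicates. Gene amplicons from the start population and each end population were read by 100-nucleotide paired-end sequencing, and Darwinian fitness relative to wild type was taken from genotype frequency changes. Genotypes needed ≥ 100 starting reads, and estimates < 0.5 were set to 0.5.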
Work on GUUCCGUUGGCGUAUUGGUAACGCGUCUCCCUCCUAAGGAGAUGACUGCGGGUUCGAGUCCCGUCCGGAACG [A15U A43U A65C] yielded a yeast fitness of 0.569.
In the case of GUUCCGUUGGCGUAUUGGUAACGCGUCUCCCUCCUAAGGAGAUGACUGCGGGUUCGAGUCCCGUACGGCACG [A15U A43U A69C], the yeast fitness is reported as 0.697.
With GUUCCGUUGGCGUAUUGGUAACGCGUCUCCCUCCUAAGGAGAUGACUGCGGGUUUGAGUACCGUACGGAACG [A15U A43U C55U C60A] the yeast fitness was 0.69.
Work on GUUCCGUUGGCGUAUUGGUAACGCGUCUCCCUCCUAAGGAGAAGCCUGCGGGUUCGAGUCCCGUACGGAACG [A15U A45C] yielded a yeast fitness of 0.803.
GUUCCGUUGGCGUAUUGGUAACGCGUCUCCCUCCUAAGGAGAAGCAUGCGGGUUCGAGUCCCGUAUGGAACG [A15U A45C C46A C66U] showed a yeast fitness of at most 0.5.
GUUCCGUUGGCGUAUUGGUAACGCGUCUCCCUCCUAAGGAGAAGUGUGCGGGUUCGAGUCCCGUACGGAACG [A15U A45U C46G] showed a yeast fitness of at most 0.5.
GUUCCGUUGGCGUAUUGGUAACGCGUCUCCCUCCUAAGGAGAAGACUGCGGGUUCGUGUCCCGUACGGACCG [A15U A57U A70C] showed a yeast fitness of at most 0.5.
GUUCCGUUGGCGUAUUGGUAACGCGUCUCCCUCCUAAGGAGAAGACUGCGGGUUCGAGUCCCGUGCGGAACG [A15U A65G] showed a yeast fitness of 0.649.
GUUCCGUUGGCGUAUUGGUAACGCGUCUCCCUCCUAAGGAGAAGACUGCGGGUUCGAGUCCCGUGACGAACG [A15U A65G C66A G67C] showed a yeast fitness of at most 0.5.
GUUCCGUUGGCGUAUUGGUAACGCGUCUCCCUCCUAAGGAGAAGACUGCGGGUUCGAGUCCCGUUCGGAACG [A15U A65U] gave a yeast fitness of 0.775.
For GUUCCGUUGGCGUAUUGGUAAAAAGUCUCCCUCCUAAGGAGAAGACUGCGGGUUCGAGUCCCGUACGGAACG [A15U C22A G23A C24A], the yeast fitness was at most 0.5.
GUUCCGUUGGCGUAUUGGUAAGGCGUGUCCCUCCUAAGGAGCAGACUGCGGGUUCGAGUCCCCUACGGAACG [A15U C22G C27G A42C G63C] gave a yeast fitness of at most 0.5.
For GUUCCGUUGGCGUAUUGGUAAGGCGUUUCCCUCCUCAGCAGAAGACUCCGGGUUCGAGUCCCUUACGGAUCG [A15U C22G C27U A36C G39C G48C G63U A70U], the yeast fitness was at most 0.5.
With GUUCCGUUGGCGUAUUGGUAAGGCGUCUCCUUCCUAAGGAGAAGACUGCGGGUUCGCGUCCCGAACGAAACG [A15U C22G C31U A57C U64A G68A] the yeast fitness was 0.553.
With GUUCCGUUGGCGUAUUGGUAAGGCGUCUCCUUCCUAAGGAGAAGAGUGCGGGUUCGAGUCCCAUACGGAACG [A15U C22G C31U C46G G63A] the yeast fitness was at most 0.5.
GUUCCGUUGGCGUAUUGGUAAGGCGUCUCCUUCCUAAGGAGAAGAGUGCGGGUACGAGUCCCGUACGGAACG [A15U C22G C31U C46G U54A] showed a yeast fitness of at most 0.5.
Variant GUUCCGUUGGCGUAUUGGUAAGGCGUCUCCUCCCUAAGGAGAAGACUGCGGGUUCGCGUCCCGAACGAAACG [A15U C22G C31U U32C A57C U64A G68A] has a yeast fitness of at most 0.5.
Work on GUUCCGUUGGCGUAUUGGUAAGGCGUCUCCCUCCUAAGGAGAAGACUGCGGGUUCGAGUCCUGUACGGAACG [A15U C22G C62U] yielded a yeast fitness of at most 0.5.
Variant GUUCCGUUGGCGUAUUGGUAAGGCAUCUCCUUCCUAAGGAGAAGACUGCGGGUUCGCGUCCCGAACGAAACG [A15U C22G G25A C31U A57C U64A G68A] has a yeast fitness of at most 0.5.
In the case of GUUCCGUUGGCGUAUUGGUAAGGCGUCUCCCUCCUAAGGAGAAGACUGCGGAUUCGAGUCCCGUACGGAACG [A15U C22G G52A], the yeast fitness is reported as at most 0.5.
In the case of GUUCCGUUGGCGUAUUGGUAAGGCGUCUCCCUCCUAAGGAGAAGACUGCGGCUUCGAGUCCCGUACGGAACG [A15U C22G G52C], the yeast fitness is reported as 0.529.
GUUCCGUUGGCGUAUUGGUAAGGCGUCUCCCUCCUAAGGAGAAGACUGCGGGUUCGACUCCCGUACGAAACG [A15U C22G G58C G68A] gave a yeast fitness of at most 0.5.
In the case of GUUCCGUUGGCGUAUUGGUAAUGCGUCUCCCUCCUAAGGAGACGACUGCGGGUUUGAAUCCCGUACGGAACG [A15U C22U A43C C55U G58A], the yeast fitness is reported as at most 0.5.
GUUCCGUUGGCGUAUUGGUAAUGCGUCUCCCUCCUAAGGAGAAGACUGCGGGUUCGCGUCCCGUACGGAACG [A15U C22U A57C] showed a yeast fitness of at most 0.5.
GUUCCGUUGGCGUAUUGGUAAUGCGUCUCCCUCCUAAGGAGAAGACUGCGGGUUCGAGUCCCGUACGGACCG [A15U C22U A70C] showed a yeast fitness of at most 0.5.
In the case of GUUCCGUUGGCGUAUUGGUAAUGCGUCUCCCUCCUAAGCAGAAGACUGCGGGUUCGAGUCCCGUACGGAACG [A15U C22U G39C], the yeast fitness is reported as at most 0.5.
Work on GUUCCGUUGGCGUAUUGGUAAUGCGUCUCCCUCCUAAGGAGAAGACUGCGGGUCCGAGUCCCGUACGGAACG [A15U C22U U54C] yielded a yeast fitness of 0.754.
In the case of GUUCCGUUGGCGUAUUGGUAACGAGUCUCCCUCGUAAGUAGAAGACUGCGGGUUCGACUCCCGUACGGAACG [A15U C24A C34G G39U G58C], the yeast fitness is reported as at most 0.5.
Variant GUUCCGUUGGCGUAUUGGUAACGAGUCUCCCUCCUAAGGAGAAGACUGCGGGUUUGAGCCCCGUACGGAACG [A15U C24A C55U U59C] has a yeast fitness of 0.526.
GUUCCGUUGGCGUAUUGGUAACGGGUCUCCCUCCUAAGGAGCAGACUGCGGGUUCGAGUCCCGUACGGAACG [A15U C24G A42C] showed a yeast fitness of at most 0.5.
GUUCCGUUGGCGUAUUGGUAACGGGUCUCCCUCCUAAGGAGCAGACUGCGGGUUUGAGUCCCGUACGUAACG [A15U C24G A42C C55U G68U] gave a yeast fitness of at most 0.5.
For GUUCCGUUGGCGUAUUGGUAACGGGUCUCCCUCCUAAGGAGCAGACUGCGGGUUCGAGUCCUGUACGGAACG [A15U C24G A42C C62U], the yeast fitness was at most 0.5.
With GUUCCGUUGGCGUAUUGGUAACGGGUCUCCCUCCUAAGGAGCAGACUGCGGGUUCGAGUCCCGCACGGAACG [A15U C24G A42C U64C] the yeast fitness was at most 0.5.
For GUUCCGUUGGCGUAUUGGUAACGGGUCUCUCUCCUAAGGAGAAGACUGCGGGUUCGUGUCCCGUACGGAACG [A15U C24G C30U A57U], the yeast fitness was 0.832.
For GUUCCGUUGGCGUAUUGGUAACGGGUCUCCCUCCUAAAGAGAAGACUGCGGGUUCGAGUCCCGUACGGAACG [A15U C24G G38A], the yeast fitness was 0.551.
GUUCCGUUGGCGUAUUGGUAACGUGUCUCCCUCCUAGGGAGAAGACUGCGGGUUCGAGUCCCGUACGGAACG [A15U C24U A37G] gave a yeast fitness of at most 0.5.
GUUCCGUUGGCGUAUUGGUAACGUGUCUCCCUCCUAGGGAGAAGACUGCGGGUCCGAGUCCCGUAAGGAACG [A15U C24U A37G U54C C66A] gave a yeast fitness of at most 0.5.
For GUUCCGUUGGCGUAUUGGUAACGUGUCUCCCUCCUAAGGUCAAGACUGCGGGUUCGAGUCCCGCACGGAACG [A15U C24U A40U G41C U64C], the yeast fitness was 0.647.
